According to ChEMBL document CHEMBL1132148, “Synthesis and biological activity of (hydroxymethyl)- and (diethylaminomethyl)benzopsoralens” (J Med Chem, 1999):
pIC50: −log10 of the molar value. The source made the active and inactive calls. The rule behind the calls is not given here.

Legend:
[1] = The IC50-dark is the drug concentration necessary to induce a 50% inhibition of DNA synthesis by incubation at the ground state by keeping mammalian cells in the dark.; type: functional
Procedure, shortened: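 Ehrlich cells (Lettré strain) in PBS received compound at room temperature without irradiation, with final DMSO ≤0.5%. They were then held 30 min at 37 °C in the dark with 40 kBq·mL-1 [3H]thymidine. DNA-incorporated radioactivity is expressed as % of untreated controls, and IC50 is the concentration giving 50% inhibition.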

[2] = The IC50-UVA is the dose of UVA light which in the presence of fixed drug concentration (20 uM) is necessary to induce a 50% inhibition of DNA synthesis by incubation at the ground state by keeping mammalian cells in the dark.; type: functional
Procedure, shortened: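 Ehrlich cells (Lettré strain) at 2 × 10^7 cells·mL-1 in PBS were irradiated with increasing UVA doses in the presence of 20 μM compound, with final DMSO ≤0.5%. Then 10^6 cells were labelled with 40 kBq·mL-1 [3H]thymidine for 30 min at 37 °C. Incorporation is given as % of untreated control, and IC50-UVA is the UVA dose (kJ·m-2) giving 50% inhibition.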

Cavia porcellus [3] = species on record: Cavia porcellus; test: Phototoxicity on guinea pig skin was calculated at concentration of 30 uM.cm-2 and UVA light dose 20 kJ.me-2.-- indicates no erythemia.; type: functional, organism-based
Procedure, shortened: (§1)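 Depilated albino guinea pigs (outbred Dunkin-Hartley) received test compounds topically as 4.5 mM methanol solutions and were then exposed to UVA. The read-out was erythema scoring.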

[4] = The IC50-UVA is the dose of UVA light which in the presence of fixed drug concentration (20 uM) is necessary to induce a 50% inhibition of clonal growth by incubation at the ground state by keeping mammalian cells in the dark; type: functional
Procedure, shortened: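 HeLa cells were grown in F-12 Ham with 5% FCS at 37 °C under 5% CO2, seeded at 1.5–2 × 10^5 and given 20 μM compound after 24 h. Cells had 15 min of dark uptake, then increasing UVA doses. Afterwards 200 cells were replated in 10% FCS medium for 7 days and colonies of ≥50 cells were counted. Clonal efficiency is colonies over cells seeded. IC50-UVA is the UVA dose giving 50% inhibition.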

[5] = The IC50-dark is the drug concentration necessary to induce a 50% inhibition of clonal growth by incubation at the ground state by keeping mammalian cells in the dark.; type: functional
Procedure, shortened: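 HeLa cells seeded at 1.5–2 × 10^5 were exposed after 24 h to compound in serum-containing growth medium for 3 h at 37 °C under 5% CO2, in the dark and without UVA. Controls had 0.5% DMSO. Afterwards 200 cells were replated and grown 7 days, and colonies of ≥50 cells were counted. IC50 is the concentration halving clonal efficiency.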

Cavia porcellus [6] = species on record: Cavia porcellus; test: Phototoxicity on guinea pig skin was calculated at concentration of 4 uM.cm-2 and UVA light dose 5 kJ.me-2.+-- barely erythemia; type: functional, organism-based; procedure, shortened: as §1
Cavia porcellus [7] = species on record: Cavia porcellus; test: Phototoxicity on guinea pig skin was calculated at concentration of 30 uM.cm-2 and UVA light dose 5 kJ.me-2. ++++ medium erythemia; type: functional, organism-based; settings: in the assay text read “strong erythema with edema” for “medium erythemia”; procedure, shortened: as §1
Cavia porcellus [8] = species on record: Cavia porcellus; test: Phototoxicity on guinea pig skin was calculated at concentration of 2 uM.cm-2 and UVA light dose 5 kJ.me-2.-- indicates no erythemia; type: functional, organism-based; procedure, shortened: as §1

Compound	pIC50 [1]	IC50 [2]	Intensity of erythemia (Cavia porcellus [3])	IC50 [4]	pIC50 [5]	Intensity of erythemia (Cavia porcellus [6])	Intensity of erythemia (Cavia porcellus [7])	Intensity of erythemia (Cavia porcellus [8])
CCN(CC)Cc1c2ccc(=O)oc2cc2oc3ccccc3c12	< 4.52	> 30 kJ m**-2	no erythemia	> 30 kJ m**-2	< 4.52			
O=c1ccc2cc3c(oc4ccccc43)c(CO)c2o1	5.52	0.97 kJ m**-2	no erythemia	0.19 kJ m**-2	5.17			
COc1c2occc2cc2ccc(=O)oc12 [METHOXSALEN]	< 4.52	3.59 kJ m**-2		1.23 kJ m**-2	< 4.52	Partially active	Active	inactive
O=c1ccc2c(CO)c3c(cc2o1)oc1ccccc13	4.96	8.3 kJ m**-2	no erythemia	0.23 kJ m**-2	4.60			
CCN(CC)Cc1ccc2c(c1)oc1cc3oc(=O)cc(C)c3cc12	< 4.52	2.22 kJ m**-2	no erythemia	1.83 kJ m**-2	< 4.52			
CCN(CC)Cc1cc2cc3c(cc2oc1=O)oc1ccccc13	< 4.52	> 30 kJ m**-2	no erythemia	> 30 kJ m**-2	< 4.52			
CCN(CC)Cc1c2oc(=O)ccc2cc2c1oc1ccccc12	4.97	9.3 kJ m**-2	no erythemia	0.65 kJ m**-2	4.97			
Cc1cc(=O)oc2cc3oc4cc(CO)ccc4c3cc12	< 4.52	0.48 kJ m**-2	no erythemia	0.16 kJ m**-2	< 4.52			
O=c1cc(CO)c2cc3c(cc2o1)oc1ccccc13	6.03	0.67 kJ m**-2	no erythemia	0.11 kJ m**-2	5.42			
O=c1oc2cc3oc4ccccc4c3cc2cc1CO	< 4.52	16.8 kJ m**-2	no erythemia	1.06 kJ m**-2	< 4.52			
